According to ChEMBL document CHEMBL4689842, “EUbOPEN Chemogenomics Library wave 1” (2021):

Tested on: HEK-293T
Test: Multiplex assay against HEK293T;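 for Population Tubulin-Different-Phenotype (%): share of the cells with healthy nuclei that show this phenotype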
Format: toxicity, cell-based
Conditions: human
Summary of the method: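 On a CQ1 microscope at 37°C and 5% CO2, live cells were imaged after compound addition. They had been stained at seeding with Hoechst33342, BioTracker Green Microtubule Cytoskeleton Dye, MitoTracker Red and Annexin V Alexa Fluor 680. CellPathfinder machine-learning gating assigned cells to Hoechst high-intensity objects or normal cells, normal cells to healthy, pyknosed or fragmented nuclei, and pyknosed cells to mitotic or apoptotic. Tubulin, mitochondrial-mass and membrane-permeability phenotypes are per cents of healthy-nucleus cells.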

[1] = 12 h, 1 µM, compound concentration 1 uM, replicate 1
[2] = 12 h, 1 µM, compound concentration 1 uM, replicate 2
[3] = 12 h, 10 µM, compound concentration 10 uM, replicate 1
[4] = 12 h, 10 µM, compound concentration 10 uM, replicate 2
[5] = 24 h, 1 µM, compound concentration 1 uM, replicate 1
[6] = 24 h, 1 µM, compound concentration 1 uM, replicate 2
[7] = 24 h, 10 µM, compound concentration 10 uM, replicate 1
[8] = 24 h, 10 µM, compound concentration 10 uM, replicate 2
[9] = 48 h, 1 µM, compound concentration 1 uM, replicate 1
[10] = 48 h, 1 µM, compound concentration 1 uM, replicate 2
[11] = 48 h, 10 µM, compound concentration 10 uM, replicate 1
[12] = 48 h, 10 µM, compound concentration 10 uM, replicate 2

Structure (SMILES): CC(C)OC(=O)N1CCC(Oc2ncnc3c2cnn3-c2ccc(S(C)(=O)=O)cc2F)CC1
- Population Apoptotic (%) [1]: 57%
- Population Fragmented Nuclei (%) [1]: 8%
- Population Healthy Nuclei (%) [1]: 35%
- Population Hoechst High Intensity Objects (%) [1]: 14%
- Population Membrane Permeable-Phenotype (%) [1]: 4%
- Population Mitochondria Different-Phenotype (%) [1]: 80%
- Population Mitotic Cells (%) [1]: 42%
- Population Normal (%) [1]: 85%
- Population Pyknosed Nuclei (%) [1]: 56%
- Population Tubulin-Different-Phenotype (%) [1]: 39%
- Total Cell Count [1]: 225
- Population Apoptotic (%) [2]: 12%
- Population Fragmented Nuclei (%) [2]: 5%
- Population Healthy Nuclei (%) [2]: 49%
- Population Hoechst High Intensity Objects (%) [2]: 4%
- Population Membrane Permeable-Phenotype (%) [2]: 5%
- Population Mitochondria Different-Phenotype (%) [2]: 11%
- Population Mitotic Cells (%) [2]: 87%
- Population Normal (%) [2]: 95%
- Population Pyknosed Nuclei (%) [2]: 44%
- Population Tubulin-Different-Phenotype (%) [2]: 9%
- Total Cell Count [2]: 220
- Population Apoptotic (%) [3]: 53%
- Population Fragmented Nuclei (%) [3]: 16%
- Population Healthy Nuclei (%) [3]: 32%
- Population Hoechst High Intensity Objects (%) [3]: 18%
- Population Membrane Permeable-Phenotype (%) [3]: 6%
- Population Mitochondria Different-Phenotype (%) [3]: 93%
- Population Mitotic Cells (%) [3]: 46%
- Population Normal (%) [3]: 81%
- Population Pyknosed Nuclei (%) [3]: 51%
- Population Tubulin-Different-Phenotype (%) [3]: 61%
- Total Cell Count [3]: 186
- Population Apoptotic (%) [4]: 5%
- Population Fragmented Nuclei (%) [4]: 5%
- Population Healthy Nuclei (%) [4]: 45%
- Population Hoechst High Intensity Objects (%) [4]: 3%
- Population Membrane Permeable-Phenotype (%) [4]: 8%
- Population Mitochondria Different-Phenotype (%) [4]: 15%
- Population Mitotic Cells (%) [4]: 94%
- Population Normal (%) [4]: 96%
- Population Pyknosed Nuclei (%) [4]: 49%
- Population Tubulin-Different-Phenotype (%) [4]: 20%
- Total Cell Count [4]: 220
- Population Apoptotic (%) [5]: 51%
- Population Fragmented Nuclei (%) [5]: 11%
- Population Healthy Nuclei (%) [5]: 39%
- Population Hoechst High Intensity Objects (%) [5]: 15%
- Population Membrane Permeable-Phenotype (%) [5]: 4%
- Population Mitochondria Different-Phenotype (%) [5]: 58%
- Population Mitotic Cells (%) [5]: 48%
- Population Normal (%) [5]: 84%
- Population Pyknosed Nuclei (%) [5]: 48%
- Population Tubulin-Different-Phenotype (%) [5]: 35%
- Total Cell Count [5]: 254
- Population Apoptotic (%) [6]: 11%
- Population Fragmented Nuclei (%) [6]: 7%
- Population Healthy Nuclei (%) [6]: 62%
- Population Hoechst High Intensity Objects (%) [6]: 3%
- Population Membrane Permeable-Phenotype (%) [6]: 9%
- Population Mitochondria Different-Phenotype (%) [6]: 11%
- Population Mitotic Cells (%) [6]: 88%
- Population Normal (%) [6]: 96%
- Population Pyknosed Nuclei (%) [6]: 29%
- Population Tubulin-Different-Phenotype (%) [6]: 16%
- Total Cell Count [6]: 277
- Population Apoptotic (%) [7]: 46%
- Population Fragmented Nuclei (%) [7]: 13%
- Population Healthy Nuclei (%) [7]: 38%
- Population Hoechst High Intensity Objects (%) [7]: 18%
- Population Membrane Permeable-Phenotype (%) [7]: 1%
- Population Mitochondria Different-Phenotype (%) [7]: 75%
- Population Mitotic Cells (%) [7]: 53%
- Population Normal (%) [7]: 81%
- Population Pyknosed Nuclei (%) [7]: 48%
- Population Tubulin-Different-Phenotype (%) [7]: 67%
- Total Cell Count [7]: 194
- Population Apoptotic (%) [8]: 3%
- Population Fragmented Nuclei (%) [8]: 4%
- Population Healthy Nuclei (%) [8]: 65%
- Population Hoechst High Intensity Objects (%) [8]: 3%
- Population Membrane Permeable-Phenotype (%) [8]: 4%
- Population Mitochondria Different-Phenotype (%) [8]: 22%
- Population Mitotic Cells (%) [8]: 96%
- Population Normal (%) [8]: 96%
- Population Pyknosed Nuclei (%) [8]: 30%
- Population Tubulin-Different-Phenotype (%) [8]: 29%
- Total Cell Count [8]: 268
- Population Apoptotic (%) [9]: 59%
- Population Fragmented Nuclei (%) [9]: 14%
- Population Healthy Nuclei (%) [9]: 48%
- Population Hoechst High Intensity Objects (%) [9]: 16%
- Population Membrane Permeable-Phenotype (%) [9]: 5%
- Population Mitochondria Different-Phenotype (%) [9]: 21%
- Population Mitotic Cells (%) [9]: 40%
- Population Normal (%) [9]: 83%
- Population Pyknosed Nuclei (%) [9]: 36%
- Population Tubulin-Different-Phenotype (%) [9]: 25%
- Total Cell Count [9]: 312
- Population Apoptotic (%) [10]: 5%
- Population Fragmented Nuclei (%) [10]: 8%
- Population Healthy Nuclei (%) [10]: 79%
- Population Hoechst High Intensity Objects (%) [10]: 3%
- Population Membrane Permeable-Phenotype (%) [10]: 3%
- Population Mitochondria Different-Phenotype (%) [10]: 4%
- Population Mitotic Cells (%) [10]: 94%
- Population Normal (%) [10]: 96%
- Population Pyknosed Nuclei (%) [10]: 11%
- Population Tubulin-Different-Phenotype (%) [10]: 17%
- Total Cell Count [10]: 463
- Population Apoptotic (%) [11]: 50%
- Population Fragmented Nuclei (%) [11]: 18%
- Population Healthy Nuclei (%) [11]: 41%
- Population Hoechst High Intensity Objects (%) [11]: 16%
- Population Membrane Permeable-Phenotype (%) [11]: 3%
- Population Mitochondria Different-Phenotype (%) [11]: 60%
- Population Mitotic Cells (%) [11]: 49%
- Population Normal (%) [11]: 83%
- Population Pyknosed Nuclei (%) [11]: 39%
- Population Tubulin-Different-Phenotype (%) [11]: 53%
- Total Cell Count [11]: 237
- Population Apoptotic (%) [12]: 11%
- Population Fragmented Nuclei (%) [12]: 5%
- Population Healthy Nuclei (%) [12]: 82%
- Population Hoechst High Intensity Objects (%) [12]: 3%
- Population Membrane Permeable-Phenotype (%) [12]: 4%
- Population Mitochondria Different-Phenotype (%) [12]: 3%
- Population Mitotic Cells (%) [12]: 88%
- Population Normal (%) [12]: 96%
- Population Pyknosed Nuclei (%) [12]: 11%
- Population Tubulin-Different-Phenotype (%) [12]: 23%
- Total Cell Count [12]: 480
